PubChem BioAssay AID1229 (Sanford-Burnham Center for Chemical Genomics, 2008)
Screen size: about 190,000 compounds; about 10 (0.005%) were called active. The sample holds actives, similar compounds and a random draw of the others, so the mix is not that of the screen. A number with no mark means an inactive call.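 How the source made its calls: active means diaphorase activity raised at least twofold by the compound at 20 µM; inactive means activation factor below 2.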

Assay: compounds boosting diaphorase resazurin reduction – biochemical, uHTS, resorufin fluorescence, counter-screen for diaphorase-coupled primary assays, primary screen (AID 1229)
Settings: Diaphorase/resazurin coupled assay, 16 min, at 20 µM, active compounds read high, 1 = vehicle wells, 0 = NADH-free wells
Summary of the method: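 Test system: Clostridium kluyveri diaphorase, purified enzyme. Buffer or medium: 50 mM HEPES pH 7.4 buffer plus MgCl2 and Tween 20. Also added: 0.114 mM NADH and 0.1 mM resazurin, final amounts. Dosing: compound 20 µM once, DMSO 1%. Schedule: 16 min enzyme reaction, ambient temperature. Detection: fluorescence of resorufin, 544 nm excitation, 590 nm emission.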

| SMILES | activation factor |
| --- | --- |
| Cc1cccc(OCCNC(=O)CSc2ccc(C(F)(F)F)cc2[N+](=O)[O-])c1 | 0.9 |
| CCOC(=O)C(NC(=O)CC(C)C)(Nc1sc2c(c1C(N)=O)CCCC2)C(F)(F)F (stereo not given) | 0.9 |
| Cc1ccc(NC(=O)Nc2ccccc2)c(Br)c1 | 0.9 |
| CC(C)(C)NC(=O)C(=O)NCc1ccncc1 | 0.9 |
| COC(=O)CSc1ccc2nnc(CCNS(=O)(=O)c3ccc(C)cc3)n2n1 | 0.7 |
| O=C(Cc1cccs1)Nc1nnc(SCc2ccc(F)cc2)s1 | 0.9 |
| O=C(NC1CCCC1)C(c1ccc(N2CCOCC2)cc1)N(C(=O)c1ccco1)c1ccccc1F (stereo not given) | 0.9 |
| Cc1ccnc(NC(=O)CCC(=O)N(CC(=O)NCCc2ccccc2)Cc2cccs2)c1 | 1 |
| CCN(CC)CCOCCOc1ccc(Cl)c2ccccc12 | 0.8 |
| NC1=NC(=O)C(Cc2cccc(Cl)c2Cl)S1 (stereo not given) | 1 |
| COC(=O)/C(C#N)=C/c1occc1C | 0.9 |
| Cc1cc(C)n(-c2nnc(N3CCN(c4ccccc4)CC3)nn2)n1 | 0.9 |
| COc1ccc(/C=C/C(=O)c2ccc(NS(=O)(=O)c3ccc(C)cc3)cc2)cc1O | 0.7 |
| O=C(Nc1ccc(F)cc1)N1CCN(c2ccc(F)cc2)CC1 | 0.9 |
| CCCc1nnc(SCC(=O)N2C(C)CCCC2C)n1CC (stereo not given) | 0.9 |
| COc1ccc(CN2CCN(Cc3cn(C)nc3-c3ccccc3)CC2CCO)c(C)c1C (stereo not given) | 1 |
| Cc1ccccc1CN1C[C@@H]2C[C@@H](c3ccc4nsnc4c3)N3CCC[C@@]23C1=O | 0.8 |
| Cc1ccc(NC(=O)NNC(=O)c2sccc2-n2cccc2)cc1 | 1 |
| C/C(=N\NS(=O)(=O)c1ccc(Cl)cc1)c1ccc(NC(=O)c2ccco2)cc1 | 0.8 |
| Cc1ccc(C(=O)OC(C)CN2CCOCC2)cc1 (stereo not given) | 1 |
| O=C(NC(=S)Nc1ccc(S(=O)(=O)Nc2ncccn2)cc1)c1cccc(Br)c1 | 0.9 |
| O=c1cc(CO)oc(C(Nc2cccc(C(F)(F)F)c2)c2ccccn2)c1O (stereo not given) | 0.7 |
| O=C(CCc1n[nH]c(=O)[nH]c1=O)N/N=C/c1ccc(Br)o1 | 1 |
| CCOC(=O)C1CCN(C(=O)c2ccccc2N(C)S(=O)(=O)c2ccccc2)CC1 | 1 |
| O=C(COC(=O)c1ccc(Cl)nc1)NCc1ccc2c(c1)OCO2 | 1 |

| SMILES | activation factor |
| --- | --- |
| COc1cc2[nH]c(=S)n(Cc3ccc(F)cc3)c(=O)c2cc1OC | 0.9 |
| Cc1ccc(N(Cc2cc3ccccc3[nH]c2=O)C(=O)c2cccs2)cc1 | 0.9 |
| CC(=O)N(CN1C(=O)C2C3C=CC(C3)C2C1=O)c1cccc(Cl)c1 (stereo not given) | 1.1 |
| CC(C)CNC(=O)/C=C/C(=O)O | 1 |
| COC(=O)/C=C\C(=O)Nc1cccc([N+](=O)[O-])c1 | 1.1 |
| Cc1ccc2c(c1)C(c1ccccc1)N(C(=O)c1ccc(S(=O)(=O)N3CCOCC3)cc1)CC(=O)N2 (stereo not given) | 1 |
| COC(=O)CC1=NN(c2ccccc2)C(=O)C1 | 1.1 |
| O=C(c1ccc2c(c1)N(Cc1ccc(F)cc1)C(=O)c1ccccc1S2(=O)=O)N1CCN(c2ccccn2)CC1 | 0.8 |
| Cc1cccc(C)c1NC(=O)CNC(=O)Cc1ccc(Br)cc1 | 0.9 |
| COc1ccc(C)cc1Nc1nc(-c2c(C)[nH]c3ccccc23)cs1 | 0.9 |
| CCCCC(=O)Nc1ccc(C(=O)Nc2cc(C(F)(F)F)ccc2Cl)cc1 | 1 |
| Cn1cnnc1Sc1ccc(CN2CCN(C3CCCC3)C(CCO)C2)o1 (stereo not given) | 1 |
| CCN(CC(=O)NCCc1ccccc1)S(=O)(=O)c1ccccc1 | 1 |
| CCOC(=O)C(CC)/C(C)=N\NC(=O)c1cccc(C)c1 (stereo not given) | 0.9 |
| C=CCn1c(COc2ccc(F)cc2)nnc1SCC(=O)Nc1cccc(S(N)(=O)=O)c1 | 1.1 |
| COc1cccc(-n2c(=S)[nH]c3c(oc4ccccc43)c2=O)c1 | 0.3 |
| CC(C(=O)O)n1cnc2sc3c(c2c1=O)CCCC3 (stereo not given) | 0.9 |
| C/C(Cn1nnc2ccccc21)=N\OC(=O)c1cc(F)c(F)cc1Cl | 0.9 |
| C[n+]1ccc(/C=C/c2c[nH]c3ccccc23)cc1 | 1 |
| O=C1NCC(=O)N(Cc2ccccc2)/C1=C/c1ccccc1 | 1 |
| O=S1(=O)CC/C(=N\Nc2ccc(F)cc2)c2ccsc21 | 0.9 |
| CC(=O)Nc1ccc(S(=O)(=O)Nc2nccc(/C=C/c3ccccc3F)n2)cc1 | 0.8 |
| NC1=NN(c2cccc(C(=O)O)c2)C(=O)C1 | 0.9 |
| COc1ccc(O)c(C(=O)c2cnc3c(c2)c(-c2ccc(F)cc2)c(C#N)c(=O)n3C)c1 | 0.9 |
| O=C(CNC(=O)c1ccccc1)NCC(=O)OCC(=O)c1ccccc1 | 1.1 |

| SMILES | activation factor |
| --- | --- |
| Cc1cc(C)n2nc(SCC(N)=O)nc2n1 | 1 |
| CCOc1ccc(Oc2nc(C)cc(OC)n2)nn1 | 0.9 |
| CCN(CC)CCNC(=O)c1sc2ncn(CC(=O)Nc3ccc(C)c(Cl)c3)c(=O)c2c1C | 0.9 |
| COC(=O)CCc1sc(Nc2ccc(Br)cc2)nc1-c1ccc(OC)cc1 | 0.8 |
| COc1ccccc1C(=O)Nc1ccc(OCc2nnc3c4ccccc4c(C)nn23)cc1 | 0.8 |
| O=C(CSc1ccc(-c2ccccc2)nn1)NCC1CCCO1 (stereo not given) | 1.1 |
| O=C(Nc1ccccc1Cc1ccccc1)c1ccc2c(c1)SC1=NS(=O)(=O)CCN12 | 0.9 |
| O=S(=O)(NC1CC1)c1ccc2c3c(cccc13)CC2 | 1 |
| Cc1ccc(S(=O)(=O)N(CC(=O)NN=C2CCN(C)CC2)c2ccc(F)cc2)cc1 | 0.9 |
| CCOc1ccc(C(C)=O)cc1COC(=O)c1cnc(Cl)c(Cl)c1 | 0.8 |
| Cc1cc(F)ccc1S(=O)(=O)Nc1ncnc2scc(-c3ccc(F)cc3)c12 | 0.8 |
| CCCCn1c(N)c(N2CCOCC2)c(=O)n(CC(=O)NCCc2ccccc2)c1=O | 1 |
| C=C(C)c1cccc(C(C)(C)NC(=O)NC2CCCC2)c1 | 0.9 |
| CNC(=S)NNC(=O)c1cccn(Cc2ccccc2)c1=O | 1 |
| CN(C)c1ccc(C2Nc3ccccc3C(=O)N2NS(=O)(=O)c2ccccc2)cc1 (stereo not given) | 0.9 |
| CC1CCCCC1NC(=O)COC(=O)Cc1ccc(Br)cc1 (stereo not given) | 0.9 |
| O=C(COc1cccc(F)c1)Oc1ccc(C(=O)c2ccccc2)cc1 | 0.9 |
| O=C1/C(=C/c2cccs2)CCC1C1CCCC1 (stereo not given) | 0.9 |
| CC(=O)Nc1ccc(S(=O)(=O)Nc2ccc(-c3ccc4nnc(C)n4n3)cc2)cc1 | 1.1 |
| CCCn1c(=O)c2c(C(F)(F)F)cc(-c3cccs3)nc2n(CCC)c1=O | 1 |
| N/C(=N\OC(=O)CCc1ccccc1)c1cccnc1 | 1 |
| CCSc1nc(C)c(CCOc2cccc(C)c2)c(=O)[nH]1 | 1 |
| Cc1cc2c(C)nc(N/N=C/c3ccccc3)nc2o1 | 0.9 |
| CN1C(=O)/C(=C/c2ccc(C(=O)NC3CCCC3)cc2)Oc2ccccc21 | 1 |
| O=C(NC1CCCC1)C(NS(=O)(=O)c1ccc(Br)s1)c1ccccc1 (stereo not given) | 0.9 |

| SMILES | activation factor |
| --- | --- |
| COc1cccc(CC2(CO)CCN(Cc3cnc(-c4cccc(C)c4)nc3)CC2)c1 | 0.7 |
| Cc1cc(Cl)ccc1C(=O)C1CCCN(C(=O)CCN2CCCO2)C1 (stereo not given) | 1 |
| CCN(CC)CCNCc1ccc(OCc2ccc(Cl)nc2)c(OC)c1 | 1.1 |
| Cc1c(C2=CCN(S(=O)(=O)c3ccc(Cl)cc3)CC2)c2ccccc2n1C | 0.9 |
| O=C(O)c1cccc(NC(=O)c2cc(-c3cccc(Cl)c3)nc3ccccc23)c1 | 0.8 |
| Cc1ccc(C(=O)N/C(=C\c2cccs2)C(=O)NCCc2ccccn2)cc1C | 0.7 |
| N#Cc1c(NC(=O)C2CCCO2)sc2c1CCCCC2 (stereo not given) | 1 |
| COc1ccc(CNC(=O)CN2CCC(n3nnc4cc(F)ccc43)CC2)cc1 | 0.8 |
| O=C(O)COc1ccc(/C=N/O)cc1Br | 0.9 |
| O=C(NC(=S)Nc1ccc2oc(=O)ccc2c1)c1ccc(-c2cccc(Cl)c2Cl)o1 | 1.1 |
| CCOC(=O)CSc1nc(C)cc2c1C(=O)OC2 | 1 |
| CN(Cc1ccc2nsnc2c1)Cc1nc(Cc2cccc(F)c2)no1 | 0.8 |
| CC(C)(C)OC(=O)N/N=C/c1cn(-c2ccccc2)nc1-c1cccnc1 | 1 |
| CCCCOc1ccc(C(=O)N/C(=C/C=C/c2ccccc2)C(=O)N2CCOCC2)cc1 | 0.8 |
| O=C(c1ccc(F)cc1)n1cc(C(=S)N2CCOCC2)c2ccccc21 | 1 |
| CNC(=O)c1ccc(NC(=O)c2cccc(C(F)(F)F)c2)cc1 | 0.9 |
| CCOC(=O)c1c(/N=C/c2cc(C)ccc2O)sc2c1CCC2 | 1 |
| CC(=O)Nc1ccc(-c2csc(NC=C3C(=O)OC(C)(C)OC3=O)n2)cc1 | 0.9 |
| CCOc1ccc(/C=C(/NC(=O)c2ccccc2)C(=O)NCCC(=O)O)cc1 | 0.9 |
| CCOC(=O)C/C(C)=N\Nc1ccc([N+](=O)[O-])cc1[N+](=O)[O-] | 0.9 |
| O=C(CCC(=O)NNc1nc2ccccc2c2nc(-c3ccccc3)nn12)NCCCN1CCCC1=O | 0.8 |
| Cc1ccc(OCCOCCOc2ccc(Br)cc2/C=N\NC(=O)c2ccncc2)cc1 | 0.8 |
| COc1ccc(C)cc1NC(=S)Nc1ccccc1SC | 1 |
| CC(=O)C1=C(O)C(=O)N(c2cccnc2)C1c1ccc([N+](=O)[O-])cc1 (stereo not given) | 0.9 |
| O=S(=O)(Nc1cc(S(=O)(=O)N2CCOCC2)ccc1N1CCCC1)c1cccs1 | 0.9 |
